Screening results deposited in PubChem BioAssay by The Scripps Research Institute Molecular Screening Center.
OPRM1-OPRD1 ag – agonists of human mu-delta opioid receptor heterodimerization | P35372+P41143 | cells, OPRM1-OPRD1 heterodimerization, luminescence | activation, % at 9.3 µM | actives 0.3% (n = 340,000) | AID 504326; in the data active means activation above about 18%
OPRM1-OPRD1 inv – mu-delta opioid heterodimer inverse agonism; P35372+P41143; actives 0.21% (n = 340,000); cell-based MOR-DOR heterodimer luminescence; inhibition, % at 9.3 µM; in the data active means inhibition above about 22%, passing the limit was not always enough
HTR5A inv ag – counter-screen for OPRM1-OPRD1 inverse agonists: human HTR5A inverse agonism; P47898; AID 504634; inhibition, % at 9.3 µM; HTR5A cell line, luminescence; actives 0.083% (n = 340,000); in the data active means inhibition mostly above about 23%, no sharp cut-off; inactive means mostly below about 18%
Target sequence (P47898 whole entry, looked up): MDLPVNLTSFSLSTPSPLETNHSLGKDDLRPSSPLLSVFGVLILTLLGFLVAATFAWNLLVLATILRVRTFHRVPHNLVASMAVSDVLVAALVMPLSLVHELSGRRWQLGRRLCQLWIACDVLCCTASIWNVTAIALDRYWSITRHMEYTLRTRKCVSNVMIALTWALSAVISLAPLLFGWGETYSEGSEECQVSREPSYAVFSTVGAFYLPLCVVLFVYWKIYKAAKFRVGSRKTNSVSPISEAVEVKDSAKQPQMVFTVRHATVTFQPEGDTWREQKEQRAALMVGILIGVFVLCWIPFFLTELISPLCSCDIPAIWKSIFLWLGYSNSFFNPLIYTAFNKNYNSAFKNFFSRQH
MC4R ag barr – human MC4R agonism via beta-arrestin; P32245; U2OS MC4R beta-arrestin complementation, luminescence; percent of melanotan II response, DMSO zero; activation, % at 8.9 µM; actives 0.98% (n = 360,000);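 active means activation above a per-plate cutoff, the mean activation of sample wells on that plate plus 3 SD, cut at about 8% in these data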
Target sequence (P32245 whole entry, looked up): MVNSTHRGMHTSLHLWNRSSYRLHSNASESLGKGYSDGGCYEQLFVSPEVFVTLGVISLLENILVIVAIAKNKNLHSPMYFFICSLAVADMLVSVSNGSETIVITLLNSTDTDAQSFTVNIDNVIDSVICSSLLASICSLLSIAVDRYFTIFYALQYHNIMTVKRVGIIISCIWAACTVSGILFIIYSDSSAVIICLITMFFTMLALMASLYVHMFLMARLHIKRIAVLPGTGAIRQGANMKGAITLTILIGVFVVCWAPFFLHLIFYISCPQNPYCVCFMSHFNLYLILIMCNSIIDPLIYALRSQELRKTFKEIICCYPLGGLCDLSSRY
HTR5A ag – counter-screen for OPRM1-OPRD1 agonists: human HTR5A agonism. P47898. HTR5A agonist assay, luminescence, cell-based. activation, % at 9.3 µM. actives 0.61% (n = 340,000); in the data active means activation mostly above about 9.5%, no sharp cut-off; inactive means mostly below about 7.6%
MC4R antag cAMP – human MC4R antagonism in cAMP assay; actives 0.48% (n = 360,000); inhibition, % at 6.5 µM; MC4R-expressing cells, MTII-stimulated cAMP, LANCE TR-FRET;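 active means inhibition above its plate's cutoff, the mean of tested wells on that plate plus 3 SD, cut at about 29% in these data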
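material = U2OS cells stably expressing human melanocortin 4 receptor (MC4R) | also added = Melanotan II challenge | dosing = single nominal compound dose of 6.5 µM | detection = TR-FRET with Eu-cAMP and labeled anti-cAMP, 671 nm | replication = singlicate | timing = compound 30 min, challenge 1 h, detection 1 h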
U2OS cAMP counter – nonselective cAMP signaling inhibitor, MC4R antagonist counter-screen | inhibition, % at 6.5 µM | actives 26% (n = 1,600) | parental U2OS, forskolin cAMP, LANCE TR-FRET | shares compounds with MC4R antag cAMP;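 active means mean inhibition over triplicates above the low-control well mean plus 3 SD, set per campaign, cut at about 13% in these data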;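 further: signal is single emission at 671 nm which falls as cellular cAMP rises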
MC4R cAMP antag – human MC4R cAMP antagonism confirmation; MC4R-expressing cells, MTII-stimulated cAMP, TR-FRET; actives 27% (n = 1,600); inhibition, % at 6.5 µM; shares compounds with MC4R antag cAMP; in the data active means inhibition above about 29%
Each line names hits and unclear results; the compound was inactive in the other large screens (follow-up assays come after a bar, where shown); ! = repeats disagree. Most compounds without a hit are left out; they make up all but 2.4% or so of the library.

CCC1CCCCN1C(=O)CN1C(=O)c2ccccc2S1(=O)=O (stereo unspecified)	none
O=C(OCc1ccccc1F)c1cnc(Cl)c(Cl)c1	MC4R antag cAMP 40 | U2OS cAMP counter 25 | MC4R cAMP antag 38
COc1ccc(-c2nc3ccc(C)cn3c2NCc2ccccc2)cc1SC1CCCCC1	none
Cc1ccc(-c2nnc(Nc3ccc4c(c3)OCO4)c3ccccc23)cc1S(N)(=O)=O	MC4R antag cAMP 33 | U2OS cAMP counter inactive | MC4R cAMP antag inactive
CC(=O)Nc1cc(C(=O)N2CCc3ccccc3C2)ccc1Sc1ccc(Cl)cc1	none
Cc1ccc([C@H]2C(C#N)=C(N)Oc3cc(C)oc(=O)c32)o1	MC4R antag cAMP 30.4 | U2OS cAMP counter inactive | MC4R cAMP antag inactive
C[C@@H]1CN([C@H](C)CO)C(=O)CCCn2nncc2CO[C@H]1CN(C)Cc1ccc(C(F)(F)F)cc1	MC4R antag cAMP 31 (no result: OPRM1-OPRD1 ag, OPRM1-OPRD1 inv, HTR5A inv ag, HTR5A ag) | U2OS cAMP counter inactive | MC4R cAMP antag inactive
O=C(COc1ccc([N+](=O)[O-])cc1)Nc1ccc2c(c1)OCO2	MC4R antag cAMP 32 | U2OS cAMP counter inactive | MC4R cAMP antag inactive
Cc1nc(C(C)NC(=O)c2ccc(OC3CCN(Cc4ccccn4)CC3)cc2)c(C)s1 (stereo unspecified)	none
O=C1NC(CCO)C(=O)NC1CCO (stereo unspecified)	none
Cc1ccc(NC(=O)COC(=O)c2cccc3c2C(=O)c2ccccc2C3=O)c(C)c1	none
Cc1ccccc1CS(=O)(=O)c1ncc(Cl)c(C(=O)Nc2ccc(F)cc2)n1	MC4R antag cAMP 42.0 | U2OS cAMP counter 29.3 | MC4R cAMP antag inactive
CC(=O)N/C(=C\c1ccccc1)C(=O)OCc1ccccc1	none
CCOC(=O)c1c(NC(=O)CSc2nc3cc(Cl)ccc3c(=O)n2Cc2ccco2)sc(C(=O)N(C)C)c1C	MC4R antag cAMP 31 | U2OS cAMP counter inactive | MC4R cAMP antag inactive
O=C(/C=C/c1ccco1)NC(=S)Nc1cc(-c2nc3ccccc3s2)ccc1Cl	MC4R antag cAMP 34 | U2OS cAMP counter inactive | MC4R cAMP antag inactive
Cc1cc(=O)[nH]c(N/N=C/c2c(F)c(F)c(F)c(F)c2F)n1	MC4R antag cAMP 29 | U2OS cAMP counter 14 | MC4R cAMP antag inactive
COc1ccc(-c2nonc2NC(=O)c2ccco2)cc1OC	none
CCOC(=O)c1cnc(-n2nc(C)cc2C)[nH]c1=O	none
COc1ccccc1CNC(=O)c1oc2ccc(S(=O)(=O)N3CCCC3)cc2c1C	MC4R antag cAMP 29.3 | U2OS cAMP counter inactive | MC4R cAMP antag inactive
CC1(C)CC(=O)C2=C(C1)OC1=C(C(=O)CC(C)(C)C1)C2c1ccc(O)cc1O	MC4R antag cAMP 74 | U2OS cAMP counter 50 | MC4R cAMP antag 52
CCCOc1ccccc1/C=C(\C#N)C(=O)Nc1cccnc1	none
Cc1nc(SCc2nc3ccc(C(=O)c4ccccc4)cc3[nH]2)c2oc3ccccc3c2n1	none
CCOC(=O)C1=C(C)N=c2s/c(=C/c3ccc(OCC(=O)O)cc3)c(=O)n2C1c1ccc(F)cc1 (stereo unspecified)	MC4R antag cAMP 30 | U2OS cAMP counter inactive | MC4R cAMP antag inactive
O=C(O)c1cnn(-c2nc(-c3ccc(Cl)cc3)cs2)c1C(F)(F)F	MC4R antag cAMP 31.4 | U2OS cAMP counter inactive | MC4R cAMP antag inactive
COc1ccc(/C=N/NC(=O)Nc2nonc2N)cc1	none
COc1ccc(C(=O)NC(=S)Nc2ccccc2[N+](=O)[O-])cc1OC	none
N#C/C(=C\c1ccc(OCC(N)=O)cc1)S(=O)(=O)c1ccccc1	none
Cc1ccc2nc(-c3ccc(NC(=S)NC(=O)C(C)C)cc3)sc2c1	MC4R antag cAMP 46.7 | U2OS cAMP counter inactive | MC4R cAMP antag inactive
N#Cc1c([N+](=O)[O-])cc([N+](=O)[O-])cc1S(=O)(=O)Cc1ccccc1	MC4R antag cAMP 88 | U2OS cAMP counter 34 | MC4R cAMP antag inactive
O=C(COc1nc2ccccc2nc1N1CCOCC1)Nc1cccc(S(=O)(=O)N2CCCCC2)c1	none
O=C(Nc1ccc(F)cc1)c1nn(-c2ccccc2)c(=O)cc1Cl	MC4R antag cAMP 31 | U2OS cAMP counter 30 | MC4R cAMP antag 38
O=C(Nc1ccccc1C(F)(F)F)c1c(F)cccc1Cl	MC4R antag cAMP 30 | U2OS cAMP counter inactive | MC4R cAMP antag inactive
COc1ccc(CNC(=S)N2CCN(Cc3ccccc3)CC2)cc1	none
O=C(NC(Nc1nc2ccc([N+](=O)[O-])cc2s1)(C(F)(F)F)C(F)(F)F)c1ccccc1Cl	MC4R antag cAMP 33 | U2OS cAMP counter inactive | MC4R cAMP antag inactive
COC(=O)c1c(NC(=O)CSc2ccccc2N)sc(C)c1C	none
CCC(C)NC(=O)c1cc2c(=O)n(CC)c3ccccc3c2s1 (stereo unspecified)	none
COc1ccc(C[C@H]2CN3C(=NC[C@@H]3Cc3ccc(O)cc3)N2CCNC(=O)c2ccc(C)c(Br)c2)cc1	none
CCOc1ncccc1C(=O)Nc1nc(C(C)(C)C)cs1	MC4R ag barr 8.7, MC4R antag cAMP 34.0 | U2OS cAMP counter inactive | MC4R cAMP antag inactive
COc1cccc(CNS(=O)(=O)/C=C/c2ccc(OC)c(OC)c2)c1	MC4R antag cAMP 34 | U2OS cAMP counter inactive | MC4R cAMP antag inactive
Cc1cc(O)c(C(=O)/C=C/c2ccc(Cl)cc2)c(=O)o1	none
COc1ccc(OC)c2[nH]c(=O)c(CCNC(=O)C(=O)c3c(C)[nH]c4ccccc34)cc12	MC4R antag cAMP 31 | U2OS cAMP counter inactive | MC4R cAMP antag inactive
O=C(CN(Cc1ccc(Cl)cc1)C(=O)CNS(=O)(=O)c1ccccc1)NCC1CCCO1 (stereo unspecified)	MC4R antag cAMP 31.0 | U2OS cAMP counter inactive | MC4R cAMP antag inactive
O=C(O)c1ccc(Sc2nnc(-c3cccc(Br)c3)o2)c([N+](=O)[O-])c1	none
CCN(C(=O)CSc1n[nH]c(-c2cccs2)n1)C1CCS(=O)(=O)C1 (stereo unspecified)	MC4R antag cAMP 29.9 | U2OS cAMP counter inactive | MC4R cAMP antag inactive
O=C(Cn1ncc(Cl)c(Cl)c1=O)N1CCN(S(=O)(=O)c2ccc3ccccc3c2)CC1	MC4R antag cAMP 50 | U2OS cAMP counter 24 | MC4R cAMP antag 51
Cc1cccc(-c2cc(C(=O)Nc3cccnc3)c3ccccc3n2)c1	none
COCCNC(=O)CN(C(=O)CCC(=O)Nc1nccs1)c1ccc2c(c1)OCO2	none
